Source: PubChem (PCMD)
FXIIa single = human FXIIa protease inhibitors, primary screen, biochemical, single well | hit rate 0.2% among 33,000 | inhibition, % at 10 µM | AID 701, 2007 | purified human FXIIa, AMC substrate fluorescence, 2 h | Coagulation factor XII (Homo sapiens), P00748; in the data active means inhibition above about 30%;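 further: 0% = enzyme with vehicle only and 100% = no enzyme blank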
FXIa single inh = human FXIa protease inhibitors, primary screen, biochemical, single compound per well. Coagulation factor XI (Homo sapiens), P03951. purified human FXIa, fluorogenic AMC substrate cleavage. inhibition, % at 10 µM. hit rate 0.3% among 33,000;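 active means inhibition above 40% in the primary screen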;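 further: 0% = enzyme without compound and 100% = blank wells lacking enzyme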
Target sequence (P03951 19-387 limits assumed): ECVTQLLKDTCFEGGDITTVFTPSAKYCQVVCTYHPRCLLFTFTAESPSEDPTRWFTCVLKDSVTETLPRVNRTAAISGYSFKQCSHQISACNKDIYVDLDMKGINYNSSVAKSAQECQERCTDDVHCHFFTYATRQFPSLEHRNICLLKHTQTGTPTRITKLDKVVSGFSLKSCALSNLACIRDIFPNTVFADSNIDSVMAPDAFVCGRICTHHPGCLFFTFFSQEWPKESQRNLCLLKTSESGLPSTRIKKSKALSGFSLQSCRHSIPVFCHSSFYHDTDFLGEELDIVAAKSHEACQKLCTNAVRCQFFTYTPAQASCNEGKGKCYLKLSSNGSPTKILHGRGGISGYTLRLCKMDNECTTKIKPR
Target sequence (P03951 388-625 limits assumed): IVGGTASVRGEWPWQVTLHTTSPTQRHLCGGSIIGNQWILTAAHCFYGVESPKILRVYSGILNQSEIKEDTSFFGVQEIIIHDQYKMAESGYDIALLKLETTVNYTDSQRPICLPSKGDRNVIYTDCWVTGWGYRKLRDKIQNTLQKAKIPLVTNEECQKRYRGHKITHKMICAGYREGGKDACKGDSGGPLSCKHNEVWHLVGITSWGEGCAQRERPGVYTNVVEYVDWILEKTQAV
Yeast tox = yeast growth toxicity, wild-type and mutant, primary screen, cytotoxicity control for eIF2B function restoration project, wild-type and eIF2Bepsilon R284H mutant, A595 | S. cerevisiae wild-type growth, A595 turbidity, 16 h | growth inhibition, % at 25 µM (by protocol) | hit rate 0.3% among 30,000 | AID 685, 2007;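 active means mutant and wild-type yeast strains alike exhibit over 30% growth inhibition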;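 further: 0% = untreated cell controls and 100% = YPD media blanks without cells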
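Schedule: 16 h growth with compound, 30 °C. System: yeast, wild-type or eIF2Bepsilon-R284H mutant. Doses: one dose, 25 µM compound[…]. Buffer or medium: YPD. Signal: turbidity measured as absorbance at 595 nm. Read-out basis: growth inhibition (%) versus cell controls and blanks.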
* = called active by the depositor; / = not tested or not shown. Rows were chosen to be rich in hits. Some 0.42% of all compounds tested hit in one or more screens of this group.

SMILES	FXIIa single	FXIa single inh	Yeast tox
c1ccc(N(c2ccccc2)c2nc(-n3ccnc3)nc(-n3ccnc3)n2)cc1	/	/	101*
CCc1c(O)nc(SCC(=O)NC(C)(C)C)n(-c2ccccc2)c1=O	1	43*	/
Cc1c(NC(=O)c2cc3ccccc3o2)c(=O)n(-c2ccccc2)n1C	7	57*	/
COC(=O)c1cc(NC(=O)Cc2ccc(OC)cc2)cc(C(=O)OC)c1	5	-3	/
CCOC(=O)C(CC)(CC)/C(C)=N/NC(=O)CC#N	5	0	15
Oc1ccc(Br)cc1-c1cc(-c2ccc(Cl)cc2)n[nH]1	12	-1	-15
COC(=O)c1[nH]c2ccc(Br)cc2c1NC(=O)CN1CCCc2ccccc21	3	45*	/
CCOc1ccc(-n2nc(C(=O)N3CCOCC3)c3ccccc3c2=O)cc1	/	/	-11
CCC(=O)Nc1ccccc1Nc1cc(C#N)c(C#N)cc1[N+](=O)[O-]	2	-5	14
Cc1ccc(-c2cc(-c3ccccc3C)[nH]n2)c(O)c1	8	1	/
COC(=O)c1[nH]c2ccc(C)cc2c1NC(=O)CN1CCc2cc(OC)c(OC)cc2C1	/	/	18
Cc1ccccc1C(=O)c1cccn1CC(=O)NCc1ccc2c(c1)OCO2	-2	-9	4
CN(c1ccccc1)c1nc(-n2ccnc2)nc(-n2ccnc2)n1	/	/	-2
O=C(C1CCCCC1)N1CCCC(c2nc3c(nnn3Cc3ccccc3)c(=O)[nH]2)C1 (centres undefined)	-13	0	-10
CC1(C)CC(NCc2ccc3c(c2)OCO3)CCO1 (centres undefined)	2	9	-4
Oc1ccc(Br)cc1-c1cc(-c2ccccc2)n[nH]1	/	/	80*
CCCOC(=O)c1ccc(Oc2cn[nH]c2-c2ccc(OC)cc2O)cc1	/	/	60*
Cc1c(NC(=O)c2cc(C3CC3)on2)c(=O)n(-c2ccccc2)n1C	4	2	/
Cn1nc(-c2ccc(OCC(=O)NCC3CCCO3)cc2)c2ccccc2c1=O (centres undefined)	4	0	/
Cc1ccc(-c2cc(-c3cccc(F)c3)n[nH]2)c(O)c1	/	/	30*
COCc1nnc(NS(=O)(=O)c2c(C)cc(C)cc2C)s1	-3	-6	/
Cc1ccc(O)c(-c2cc(-c3cccc(F)c3)n[nH]2)c1	-14	26	51*
CCCCc1c(O)nc(SCC(=O)NC(C)(C)C)n(-c2ccccc2C)c1=O	3	-2	-25
O=C(CSc1nc2ccccc2o1)NCCOc1ccccc1	1	6	/
O=C(c1ccccc1)N1CCCC(c2nc3c(nnn3Cc3ccccc3)c(=O)[nH]2)C1 (centres undefined)	37*	-2	/
NC(=O)C1CCN(C(=O)CSc2nc3c(c(-c4ccccc4)n2)CCCC3)CC1	5	2	/
COc1ccc(CN(C#N)c2nc(SC)nc(N(C)C)n2)cc1	1	-7	/
COC(=O)c1ccc2c(=O)n(Cc3ccc4c(c3)OCO4)c(SCC(=O)N3CCCC3)nc2c1	/	/	-12
Cc1ccc(O)c(-c2cc(-c3ccccc3F)[nH]n2)c1	6	-13	-5
CCOc1ccc(-c2[nH]ncc2Oc2ccccc2OC)c(O)c1	/	/	32
